Test results published in ChEMBL document CHEMBL1250477, “Reverse engineering truncations of an antimicrobial peptide dimer to identify the origins of potency and broad spectrum of action” (J Med Chem, 2010).
≈ marks a conversion by molar mass, not a printed value. Calls of active or inactive are those of the source. The rule behind the calls is not given here.

Assays:
Escherichia coli [1] = test: Induction of morphological changes in Escherichia coli ML35p assessed as thin filamentous phenotype at MIC concentration after 18 hrs using propidium iodide/Syto9 staining by microscopic analysis; type: functional, organism-based
Summary of the method: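 Incubated overnight (18 h) with peptide at its MIC, 37 °C, 200 rpm. Stained 15 min with PI (2.7 μM) and Syto 9 (6 μM), smeared, heat-fixed and imaged under Syto and PI filters. Untreated cells as control.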

Escherichia coli [2] = test: Drug uptake in Escherichia coli ML35p outer membrane assessed as increase in fluorescence of N-phenylnaphthylamine at 10 uM measured for 10 mins; type: ADME, organism-based; settings: in vivo
Summary of the method: (§1)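 NPN uptake: mid-log cells washed and resuspended in 5 mM glucose/5 mM HEPES pH 7.2. Peptide added to 10 μM final, with 10 μM NPN. Fluorescence (ex 350 nm, em 420 nm) monitored for 10 min.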

Escherichia coli [3] = test: Drug uptake in Escherichia coli ML35p inner membrane assessed as increase in fluorescence of propidium iodide at 10 uM measured for 10 mins; type: ADME, organism-based; settings: in vivo
Summary of the method: (§2)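 PI uptake: mid-log cells washed and resuspended in 5 mM glucose/5 mM HEPES pH 7.2. Peptide added to 10 μM final, with 2.7 μM propidium iodide. Fluorescence (ex 535 nm, em 617 nm) followed for 10 min; lag before rise read from trace.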

Escherichia coli [4] = test: Drug uptake in Escherichia coli ML35p inner membrane assessed as time required to permeabilize to inner membrane at 10 uM; type: ADME, organism-based; settings: in vivo; summary of the method: as §2
Escherichia coli [5] = test: Drug uptake in Escherichia coli ML35p inner membrane assessed as lag time at 10 uM; type: ADME, organism-based; settings: in vivo; summary of the method: as §2
Escherichia coli [6] = test: Drug uptake in Escherichia coli ML35p outer membrane assessed as time required to permeabilize to outer membrane at 10 uM; type: ADME, organism-based; settings: in vivo; summary of the method: as §1
Staphylococcus aureus [7] = test: Antibacterial activity against vancomycin/methicillin-resistant Staphylococcus aureus ATCC 700699 after 18 hrs; type: functional; settings: ATCC 700699, 18 h
Summary of the method: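 Modified broth microdilution for cationic peptides. Overnight cells were diluted in Mueller Hinton broth to 10⁵ CFU/mL, and peptide was added from a 10× stock in 0.2% BSA/0.01% acetic acid. MIC = lowest concentration inhibiting measurable growth. Triplicates, repeated at least twice.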

Escherichia coli [8] = test: Antibacterial activity against Escherichia coli ML35p after 18 hrs; type: functional
Summary of the method: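 Broth microdilution, modified MIC method for cationic peptides. Overnight culture diluted in Mueller Hinton broth to 10⁵ CFU/mL; peptide added from 10× stock in 0.2% BSA/0.01% acetic acid. MIC = lowest concentration inhibiting measurable growth. Triplicates, repeated at least twice.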

Escherichia coli [9] = test: Antibacterial activity against Escherichia coli ML35p assessed as reduction of colony forming units at 4 times MIC concentration after 20 mins; type: functional; design: scale not given: the % may be the effect or the level left
Summary of the method: (§3)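 Time-kill: overnight culture diluted in MH broth to 10⁵ CFU/mL. 1 mL exposed to peptide at 4× MIC, or water as control, at 37 °C, 200 rpm. At time points, aliquots diluted and plated on MH agar. Colonies counted after 20 h at 37 °C. Time to ~95% kill estimated.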

Escherichia coli [10] = test: Ratio of MBC to MIC for Escherichia coli ML35p; type: functional
Summary of the method: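 MBC per CLSI: 100 μL from each clear MIC well plated on MH agar in triplicate, 18 h incubation; MBC = lowest concentration preventing growth of 99.9% of bacteria. Ratio taken as MBC/MIC. Two independent experiments in triplicate.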

Escherichia coli [11] = test: Antibacterial activity against Escherichia coli ML35p assessed as reduction of colony forming units at 4 times MIC concentration after 5 mins; type: functional; design: scale not given: the % may be the effect or the level left; summary of the method: as §3
Escherichia coli [12] = test: Antibacterial activity against Escherichia coli ML35p assessed as reduction of colony forming units at 4 times MIC concentration after 40 mins; type: functional; design: scale not given: the % may be the effect or the level left; summary of the method: as §3
Staphylococcus aureus [13] = test: Ratio of MBC to MIC for vancomycin/methicillin-resistant Staphylococcus aureus ATCC 700699; type: functional
Summary of the method: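 For MBC, 100 μL from each clear well was plated on MH agar in triplicate and incubated for 18 h. MBC = lowest concentration preventing growth of 99.9% of bacteria. The ratio is MBC divided by MIC. Two independent experiments.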

SMILES: CC(=O)NCC(=O)N/C(=C/c1ccccc1)C(=O)N[C@@H](CCCNC(=N)N)C(=O)N[C@H](CCCCN)C(=O)N/C(=C/c1ccccc1)C(=O)N[C@@H](Cc1c[nH]cn1)C(=O)N[C@H](CCCCN)C(=O)N/C(=C\c1ccccc1)C(=O)N[C@@H](Cc1c[nH]c2ccccc12)C(=O)N[C@@H](C)C(=O)NCCCC[C@@H](NC(=O)[C@H](C)NC(=O)[C@H](Cc1c[nH]c2ccccc12)NC(=O)/C(=C\c1ccccc1)NC(=O)[C@@H](CCCCN)NC(=O)[C@H](Cc1c[nH]cn1)NC(=O)/C(=C\c1ccccc1)NC(=O)[C@@H](CCCCN)NC(=O)[C@@H](CCCNC(=N)N)NC(=O)/C(=C\c1ccccc1)NC(=O)CNC(C)=O)C(N)=O
- Activity (Escherichia coli [1]): Active

SMILES: CC(=O)NCC(=O)N[C@@H](CCCNC(=N)N)C(=O)N[C@@H](CCCCN)C(=O)N/C(=C/c1ccccc1)C(=O)N[C@@H](Cc1c[nH]cn1)C(=O)N[C@@H](CCCCN)C(=O)N/C(=C\c1ccccc1)C(=O)N[C@@H](Cc1c[nH]c2ccccc12)C(=O)N[C@@H](C)C(=O)NCCCC[C@H](NC(=O)[C@H](C)NC(=O)[C@H](Cc1c[nH]c2ccccc12)NC(=O)/C(=C\c1ccccc1)NC(=O)[C@H](CCCCN)NC(=O)[C@H](Cc1c[nH]cn1)NC(=O)/C(=C\c1ccccc1)NC(=O)[C@H](CCCCN)NC(=O)[C@H](CCCNC(=N)N)NC(=O)CNC(C)=O)C(N)=O [listing 1 of 2 here]
- Drug uptake (Escherichia coli [2]): Active
- Drug uptake (Escherichia coli [3]): Not Active

SMILES: CC(=O)NCC(=O)N/C(=C/c1ccccc1)C(=O)N[C@@H](CCCNC(=N)N)C(=O)N[C@@H](CCCCN)C(=O)N/C(=C/c1ccccc1)C(=O)N[C@@H](Cc1c[nH]cn1)C(=O)N[C@@H](CCCCN)C(=O)N/C(=C\c1ccccc1)C(=O)N[C@@H](Cc1c[nH]c2ccccc12)C(=O)N[C@@H](C)C(=O)NCCCC[C@H](NC(=O)[C@H](C)NC(=O)[C@H](Cc1c[nH]c2ccccc12)NC(=O)/C(=C\c1ccccc1)NC(=O)[C@H](CCCCN)NC(=O)[C@H](Cc1c[nH]cn1)NC(=O)/C(=C\c1ccccc1)NC(=O)[C@H](CCCCN)NC(=O)[C@H](CCCNC(=N)N)NC(=O)/C(=C\c1ccccc1)NC(=O)CNC(C)=O)C(N)=O [listing 1 of 2 here]
- Time (Escherichia coli [4]): 230 s
- Drug uptake (Escherichia coli [2]): Active
- Drug uptake (Escherichia coli [3]): Active
- Time (Escherichia coli [5]): 2.5 min
- Time (Escherichia coli [6]): 150 s

SMILES: CC(=O)NCC(=O)N[C@@H](Cc1c[nH]cn1)C(=O)N[C@H](CCCCN)C(=O)N/C(=C\c1ccccc1)C(=O)N[C@@H](Cc1c[nH]c2ccccc12)C(=O)N[C@@H](C)C(=O)NCCCC[C@@H](NC(=O)[C@H](C)NC(=O)[C@H](Cc1c[nH]c2ccccc12)NC(=O)/C(=C\c1ccccc1)NC(=O)[C@@H](CCCCN)NC(=O)[C@H](Cc1c[nH]cn1)NC(=O)CNC(C)=O)C(N)=O
- MIC (Staphylococcus aureus [7]): > 100 µM
- MIC (Escherichia coli [8]): > 100 µM

SMILES: CC(=O)NCC(=O)N[C@H](CCCCN)C(=O)N/C(=C\c1ccccc1)C(=O)N[C@@H](Cc1c[nH]c2ccccc12)C(=O)N[C@@H](C)C(=O)NCCCC[C@@H](NC(=O)[C@H](C)NC(=O)[C@H](Cc1c[nH]c2ccccc12)NC(=O)/C(=C\c1ccccc1)NC(=O)[C@@H](CCCCN)NC(=O)CNC(C)=O)C(N)=O [PEPTIDE A]
- MIC (Staphylococcus aureus [7]): > 100 µM
- MIC (Escherichia coli [8]): > 100 µM

SMILES: CC(=O)NCC(=O)N[C@@H](CCCNC(=N)N)C(=O)N[C@@H](CCCCN)C(=O)N/C(=C/c1ccccc1)C(=O)N[C@@H](Cc1c[nH]cn1)C(=O)N[C@@H](CCCCN)C(=O)N/C(=C\c1ccccc1)C(=O)N[C@@H](Cc1c[nH]c2ccccc12)C(=O)N[C@@H](C)C(=O)NCCCC[C@H](NC(=O)[C@H](C)NC(=O)[C@H](Cc1c[nH]c2ccccc12)NC(=O)/C(=C\c1ccccc1)NC(=O)[C@H](CCCCN)NC(=O)[C@H](Cc1c[nH]cn1)NC(=O)/C(=C\c1ccccc1)NC(=O)[C@H](CCCCN)NC(=O)[C@H](CCCNC(=N)N)NC(=O)CNC(C)=O)C(N)=O [listing 2 of 2 here]
- Activity (Escherichia coli [9]): 95%
- Ratio (Escherichia coli [10]): 2
- MIC (Staphylococcus aureus [7]): > 100 µM
- Activity (Escherichia coli [11]): 50%
- MBC (Escherichia coli [8]): 10 µM (≈ 25.4 µg/mL)
- MIC (Escherichia coli [8]): 5 µM (≈ 12.7 µg/mL)

SMILES: CC(=O)NCC(=O)N[C@@H](CCCCN)C(=O)N/C(=C/c1ccccc1)C(=O)N[C@@H](Cc1c[nH]cn1)C(=O)N[C@@H](CCCCN)C(=O)N/C(=C\c1ccccc1)C(=O)N[C@@H](Cc1c[nH]c2ccccc12)C(=O)N[C@@H](C)C(=O)NCCCC[C@H](NC(=O)[C@H](C)NC(=O)[C@H](Cc1c[nH]c2ccccc12)NC(=O)/C(=C\c1ccccc1)NC(=O)[C@H](CCCCN)NC(=O)[C@H](Cc1c[nH]cn1)NC(=O)/C(=C\c1ccccc1)NC(=O)[C@H](CCCCN)NC(=O)CNC(C)=O)C(N)=O [listing 1 of 2 here]
- Ratio (Escherichia coli [10]): 1.5
- MIC (Staphylococcus aureus [7]): > 100 µM
- Activity (Escherichia coli [11]): 50%
- MBC (Escherichia coli [8]): 15 µM (≈ 33.4 µg/mL)
- MIC (Escherichia coli [8]): 10 µM (≈ 22.3 µg/mL)
- Activity (Escherichia coli [12]): 95%

SMILES: CC(=O)NCC(=O)N[C@@H](CCCNC(=N)N)C(=O)N[C@H](CCCCN)C(=O)N/C(=C/c1ccccc1)C(=O)N[C@@H](Cc1c[nH]cn1)C(=O)N[C@H](CCCCN)C(=O)N/C(=C\c1ccccc1)C(=O)N[C@@H](Cc1c[nH]c2ccccc12)C(=O)N[C@@H](C)C(=O)NCCCC[C@@H](NC(=O)[C@H](C)NC(=O)[C@H](Cc1c[nH]c2ccccc12)NC(=O)/C(=C\c1ccccc1)NC(=O)[C@@H](CCCCN)NC(=O)[C@H](Cc1c[nH]cn1)NC(=O)/C(=C\c1ccccc1)NC(=O)[C@@H](CCCCN)NC(=O)[C@@H](CCCNC(=N)N)NC(=O)CNC(C)=O)C(N)=O
- Activity (Escherichia coli [1]): Active

SMILES: CC(=O)NCC(=O)N[C@@H](CCCCN)C(=O)N/C(=C/c1ccccc1)C(=O)N[C@@H](Cc1c[nH]cn1)C(=O)N[C@@H](CCCCN)C(=O)N/C(=C\c1ccccc1)C(=O)N[C@@H](Cc1c[nH]c2ccccc12)C(=O)N[C@@H](C)C(=O)NCCCC[C@H](NC(=O)[C@H](C)NC(=O)[C@H](Cc1c[nH]c2ccccc12)NC(=O)/C(=C\c1ccccc1)NC(=O)[C@H](CCCCN)NC(=O)[C@H](Cc1c[nH]cn1)NC(=O)/C(=C\c1ccccc1)NC(=O)[C@H](CCCCN)NC(=O)CNC(C)=O)C(N)=O [listing 2 of 2 here]
- Drug uptake (Escherichia coli [2]): Active
- Drug uptake (Escherichia coli [3]): Not Active

SMILES: CC(=O)NCC(=O)N/C(=C/c1ccccc1)C(=O)N[C@@H](CCCNC(=N)N)C(=O)N[C@@H](CCCCN)C(=O)N/C(=C/c1ccccc1)C(=O)N[C@@H](Cc1c[nH]cn1)C(=O)N[C@@H](CCCCN)C(=O)N/C(=C\c1ccccc1)C(=O)N[C@@H](Cc1c[nH]c2ccccc12)C(=O)N[C@@H](C)C(=O)NCCCC[C@H](NC(=O)[C@H](C)NC(=O)[C@H](Cc1c[nH]c2ccccc12)NC(=O)/C(=C\c1ccccc1)NC(=O)[C@H](CCCCN)NC(=O)[C@H](Cc1c[nH]cn1)NC(=O)/C(=C\c1ccccc1)NC(=O)[C@H](CCCCN)NC(=O)[C@H](CCCNC(=N)N)NC(=O)/C(=C\c1ccccc1)NC(=O)CNC(C)=O)C(N)=O [listing 2 of 2 here]
- Ratio (Escherichia coli [10]): 2
- MBC (Staphylococcus aureus [7]): 7.5 µM (≈ 21.2 µg/mL)
- MIC (Staphylococcus aureus [7]): 5 µM (≈ 14.1 µg/mL)
- Activity (Escherichia coli [11]): 96%
- Ratio (Staphylococcus aureus [13]): 1.5
- MBC (Escherichia coli [8]): 5 µM (≈ 14.1 µg/mL)
- MIC (Escherichia coli [8]): 2.5 µM (≈ 7.07 µg/mL)

SMILES: CC(=O)NCC(=O)N[C@H](CCCCN)C(=O)N/C(=C/c1ccccc1)C(=O)N[C@@H](Cc1c[nH]cn1)C(=O)N[C@H](CCCCN)C(=O)N/C(=C\c1ccccc1)C(=O)N[C@@H](Cc1c[nH]c2ccccc12)C(=O)N[C@@H](C)C(=O)NCCCC[C@@H](NC(=O)[C@H](C)NC(=O)[C@H](Cc1c[nH]c2ccccc12)NC(=O)/C(=C\c1ccccc1)NC(=O)[C@@H](CCCCN)NC(=O)[C@H](Cc1c[nH]cn1)NC(=O)/C(=C\c1ccccc1)NC(=O)[C@@H](CCCCN)NC(=O)CNC(C)=O)C(N)=O
- Activity (Escherichia coli [1]): Active
